Compound activity (PubChem BioAssay)
Yeast lifespan up – yeast lifespan extension; S. cerevisiae growth with nicotinamide, OD615; deaD strain in restrictive glucose medium; inhibition of the nicotinamide effect, % at 10 µM; hit rate 0.68% among 130,000;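 active means inhibition above a set limit, placed 3 SD over the median of all compounds, cut at about 26% in these data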;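 further: 0% = nicotinamide-treated wells and 100% = cells grown without nicotinamide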
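Test system: DeaD-strain S. cerevisiae / Buffer or medium: restrictive glucose medium / Also added: nicotinamide 1.5 mM / Doses: one concentration, 10 µM, DMSO 0.25% / Schedule: 48 h at 30 °C / Signal: OD615 measurement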
RAM inhibit – blocks the yeast RAM network; S. cerevisiae dse1pr::URA3 reporter, 5-FOA growth OD615, 2 d; analog-sensitive cbk1-as2 kinase mutant strain; inhibition, % at 50 µM; hit rate 1.8% among 190,000;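 active means inhibition above a set limit, 3 SD over mean compound inhibition, cut at about 8.4% in these data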;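 further: 0% = DMSO-only wells with no growth and 100% = 10 µM 1-NA-PP1 full growth; inhibition rescues growth on 5-FOA so higher OD means more RAM inhibition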
TNAP act hi DEA – activators of human TNAP at high phosphate acceptor concentration; purified TNAP, CDP-star luminescence, 1 M DEA, 30 min; active compounds read high; 0 = EDTA background, 1 = DMSO-only activity; 200,000 tested, under 10 active; P05186; activation factor at 20 µM; AID 1136;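 active means activation factor at least 2 at 20 µM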
Target sequence (P05186 whole entry, looked up): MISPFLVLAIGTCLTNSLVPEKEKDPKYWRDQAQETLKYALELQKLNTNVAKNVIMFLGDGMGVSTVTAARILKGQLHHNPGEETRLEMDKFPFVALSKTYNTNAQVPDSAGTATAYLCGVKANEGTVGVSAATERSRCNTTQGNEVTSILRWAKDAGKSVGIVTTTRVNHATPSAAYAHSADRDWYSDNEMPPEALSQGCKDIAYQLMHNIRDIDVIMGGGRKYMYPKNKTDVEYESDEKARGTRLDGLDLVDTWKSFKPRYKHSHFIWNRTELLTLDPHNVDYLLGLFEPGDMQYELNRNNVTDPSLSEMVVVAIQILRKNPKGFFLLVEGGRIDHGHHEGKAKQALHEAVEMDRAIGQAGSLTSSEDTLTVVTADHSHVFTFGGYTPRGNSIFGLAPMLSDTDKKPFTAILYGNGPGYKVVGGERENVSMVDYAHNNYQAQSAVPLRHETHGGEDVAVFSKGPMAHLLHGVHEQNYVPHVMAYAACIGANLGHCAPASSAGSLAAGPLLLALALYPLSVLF
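Measured by: Luminescent substrate turnover signal | Test system: Human TNAP | Input: TNAP 1/800 final | Dosing: 20 µM single point | Schedule: 30 min, room temperature | Controls: EDTA wells as negative control, DMSO wells as positive control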
BB579 growth dn – chemicals that inhibit yeast BB579 growth in restrictive medium (lifespan-shortening candidates); hit rate 0.51% among 140,000; S. cerevisiae BB579 growth, OD615, 48 h; inhibition, % at 10 µM;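 active means inhibition above a set limit, 3 SD over the mean compound inhibition, cut at about 44% in these data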
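Material: Saccharomyces cerevisiae DeaD strain BB579, replicative lifespan model yeast; buffer or medium: CSMM-D restrictive synthetic medium containing dextrose (glucose); compound: 10 µM single dose, DMSO 0.25%; timing: 48 h compound exposure at 30 °C after 4 h preincubation; signal: turbidity as optical density at 615 nm; benchmarks: positive control amphotericin B 10 µg/mL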
TNAP inh noacc – TNAP (human) inhibition, acceptor-free conditions; P05186; purified TNAP, CDP-star luminescence, 30 min; inhibition, % at 20 µM; hit rate 0.26% among 200,000; AID 1012;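 active means tissue-nonspecific alkaline phosphatase inhibition above about 50% at 20 µM in the single-dose screen, limit read from the data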;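 further: 0% = DMSO negative control and 100% = EDTA positive control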
TNAP inh hiacc – TNAP (human) inhibition, high acceptor; P05186; purified TNAP, CDP-star luminescence, 1 M DEA; inhibition, % at 20 µM; hit rate 0.03% among 200,000; AID 1135;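 active means over 50% inhibition of tissue-nonspecific alkaline phosphatase at 20 µM in the single-dose screen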;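 further: plate controls were DMSO wells for no effect and EDTA-quenched wells as full inhibition for full effect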
Starred values were filed as active, the others as inactive; · = not tested or not shown. An excerpt weighted towards active compounds, which were near 2.8% of everything screened.

SMILES | Yeast lifespan up | RAM inhibit | TNAP act hi DEA | BB579 growth dn | TNAP inh noacc | TNAP inh hiacc
O=c1c(Cl)c(Nc2cccc(Cl)c2)cnn1-c1nc2ccccc2s1 | -2 | 3 | 1 | -44 | -9 | 4
CCOc1ccc(N/N=C(/C#N)C(N)=O)cc1 | -8 | -1 | 1 | 97* | -1 | 4
Nc1ccc(C(=O)O)cc1[N+](=O)[O-] | · | 1 | 1 | · | -10 | -3
O=C(Nc1cc(Sc2ccccn2)cc([N+](=O)[O-])c1)c1cccc(F)c1 | -3 | 9.4* | 0.9 | -22 | -32 | 6
Nc1nc2sc3c(c2c(=O)s1)CCCC3 | -21 | -1 | 1.1 | 53* | -3 | -6
COc1ccc(Cn2cc(C(=O)c3ccccc3)c(=O)c3cc(OC)ccc32)cc1 | 8 | 4 | 1.1 | -28 | -9 | -5
COc1ccc([N+](=O)[O-])cc1NC(=O)CSCc1ccccc1C | 1 | 8.6* | 1 | -54 | -10 | 0
O=C(OC1CCCCC1)c1ccc2c(c1)C1C=CCC1C(C(=O)O)N2 (stereo unspecified) | -1 | 11* | 1 | -11 | 8 | 3
O=C1OC(c2ccc(Br)cc2)=N/C1=C\c1ccco1 | · | 2 | 1 | · | -5 | 0
CCOC(=O)C(=O)Nc1cc(C)on1 | · | 1 | 1.1 | · | -5 | -6
O=C1c2cccc3c(Cl)ccc(c23)C(=O)N1O | -10 | 0 | 1 | 82* | 9 | 3
Cc1cc(C)cc(NS(=O)(=O)c2cnc(Cl)c(Cl)c2)c1 | -18 | -1 | 1 | 76* | -5 | 2
COc1cccc(N/C(SC)=C(/C#N)C(=O)NCc2cccs2)c1 | · | 6 | 1 | · | -10 | -1
COc1ccc(/C=C/C(=O)NC(=S)Nc2ccc(S(=O)(=O)Nc3cc(OC)ncn3)cc2)cc1 | · | 8.7* | 1 | · | -2 | 2
O=C1C2CC=CCC2C(=O)N1c1n[nH]c(-c2ccccc2)n1 (stereo unspecified) | -8 | 0 | 1 | -4 | 97* | 2
O=C(/C=C/c1ccccc1)Nc1ncn[nH]1 | 36* | -1 | 1 | -22 | -5 | -1
Cc1cc(C)cc(NC(=O)CSc2nnc(-c3ccc(S(=O)(=O)N4CCCC4)cc3)o2)c1 | -9 | -1 | 1 | 5 | -11 | -1
COc1ccc(Cc2nnc(-c3ccc(F)cc3)o2)cc1OC | -12 | -1 | 1 | 1 | -6 | -1
O=C(CSc1cc(Cl)ccc1Cl)NCC(=O)Nc1ccc(F)c(F)c1F | 6 | 9.4* | 1 | -66 | -9 | 0
O=C(c1ccccc1)c1nc2ccccc2n(CCCn2c(=O)c(C(=O)c3ccccc3)nc3ccccc32)c1=O | -12 | 9.6* | 1 | -42 | 1 | -4
COc1ncnc2c1oc1nc(C(C)C)c3c(c12)CC(C)(C)OC3 | -13 | 3 | 1.1 | -17 | -11 | -6
CCOc1ccccc1N=C1SC(CC(=O)Nc2ccc(OC)cc2OC)C(=O)N1CCC1=CCCCC1 (stereo unspecified) | -4 | 3 | 1.1 | -11 | 0 | -5
O=S(=O)(c1ccc(F)c2ccccc12)N1CCCCC1 | -20 | 8.9* | 1.1 | -6 | -2 | -7
CCN1C(=O)/C(=C2\C=Cc3ccccc3N2CC)SC1=S | -4 | 2 | 0.7 | -29 | 15 | 31
CCOC(=O)c1sc(/N=C/c2c(O)ccc3ccccc23)cc1C | 12 | 9.0* | 1 | -30 | 29 | 1
SMILES | Yeast lifespan up | RAM inhibit | TNAP act hi DEA | BB579 growth dn | TNAP inh noacc | TNAP inh hiacc
COc1cc(C(C[N+](=O)[O-])c2c(-c3ccccc3)cc3ccccn23)cc(OC)c1OC (stereo unspecified) | 78* | 3 | 1 | -53 | -2 | 0
O=C(OCC#CCSc1nnc(-c2ccccc2)o1)c1cccs1 | -5 | 3 | 1 | -28 | -10 | -2
CCOc1cccc(/C=N/NC(=O)c2cc(-c3cccn3C)n[nH]2)c1O | · | 3 | 1 | · | -170 | -2
O=[N+]([O-])c1cccc(/C=N\N=C2c3ccccc3-c3ccccc32)c1O | -4 | 9.9* | 0.6 | 4 | 19 | 36
CC(C)N(Cc1nc(-c2ccccc2)no1)C(=O)COc1ccccc1 | -12 | 1 | 1.1 | -7 | -11 | -5
CC(C)(C)c1ccc(S(=O)(=O)N2CC(=O)Nc3ccccc32)cc1 | -8 | 1 | 1 | -35 | -18 | -4
CCN(CC)S(=O)(=O)c1cccc(-c2nnc(-c3ccc(C)cc3)o2)c1 | -11 | 7 | 1 | -30 | -5 | -1
CC(C)(C)c1[nH]nc2c1C(c1ccco1)C(C#N)=C(N)O2 (stereo unspecified) | · | 3 | 1 | · | -8 | 3
O=C(O)c1cc([N+](=O)[O-])ccc1NCCO | 0 | 5 | 0.9 | 0 | -5 | 8
N#C/C(=C\c1cccs1)Sc1nc2ccccc2s1 | -7 | 9.1* | 1 | -53 | -3 | 1
CCOC(=O)c1cc(-c2ccccc2)sc1NC(=O)C(C)Sc1nnc(C)s1 (stereo unspecified) | 5 | 11* | 1 | -6 | -4 | -3
COc1cc(OC)cc(C(=O)NC(=S)NCCc2ccccc2)c1 | -21 | 10* | 1.1 | -1 | -11 | -6
C=CCn1c(C)cc(C(=O)CSc2nnc(-c3cccc(S(=O)(=O)N(CC)CC)c3)o2)c1C | -12 | 11* | 1 | -32 | -2 | 0
O=C1C(Nc2ccc(O)cc2)=C/C(=N/S(=O)(=O)c2cccs2)c2ccccc21 | · | 11* | 0.9 | · | 12 | 13
CCCCn1c(=N)n(CC(O)COc2ccc(C)cc2)c2ccccc21 (stereo unspecified) | -4 | 0 | 1.1 | -5 | -8 | -8
CC(C)C(c1nnnn1Cc1ccccc1)N1CCN(Cc2ccc3c(c2)OCO3)CC1 (stereo unspecified) | 65* | 1 | 1 | 4 | -8 | -4
O=C(Cn1c(=O)n(-c2ccccc2)c(=O)c2sccc21)NCc1ccccc1 | · | 3 | 1.1 | · | -13 | -6
O=C(CCSc1nc(-c2ccc3c(c2)OCO3)cc(C(F)(F)F)n1)NCc1ccco1 | -4 | 9.7* | 1.1 | -73 | -11 | -6
COc1ccc(CCNC(=O)Cc2ccc(OCc3ccccc3)c(OC)c2[N+](=O)[O-])cc1OCc1ccccc1 | -5 | 9.1* | 1.1 | -61 | -4 | -6
O=C(N/N=C/c1c[nH]c2ccccc12)c1cc(-c2ccccc2)n[nH]1 | -6 | -1 | 0.8 | -1 | 87* | 16
Cc1cc(C)n2nc(SCc3nnc(-c4ccccc4Br)o3)nc2n1 | · | 0 | 1.1 | · | -12 | -8
CCCCOc1ccc(-c2nc(SCC(N)=O)n[nH]2)cc1 | -17 | -1 | 1 | -3 | 16 | -3
COCCn1c(SCc2ccc(C(=O)OC)o2)nc2cc(Cl)ccc2c1=O | -8 | 9.4* | 1.1 | -19 | -11 | -6
Cc1ccc(-n2cc(-c3ccccc3)[nH]c2=O)cc1F | -16 | 1 | 1 | -20 | -4 | 0
CCCCCC(=O)N1CCN(CCN=CC2=C(O)CC(c3ccc(OC)c(OC)c3)CC2=O)CC1 (stereo unspecified) | 165* | 2 | 1 | -24 | -9 | -2
